STEP inh: STEP (human) phosphatase inhibition | P54829 | recombinant STEP, OMFP fluorogenic substrate, fluorescence | inhibition, % at 20 µM | 360,000 compounds, 0.25% hits;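 active = inhibition at 20 µM, scaled per plate between control wells, above about 37%, limit read from the data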;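 note: 0% = DMSO with enzyme and substrate and 100% = substrate only without enzyme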
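Test system: STEP tyrosine phosphatase / Reagent: OMFP at 25 µM / Doses: 20 µM, 1% DMSO / Read-out: percent inhibition scaled to no-enzyme and uninhibited-enzyme controls, plate-pattern corrected / Detection: FITC-channel fluorescence of OMFP product / Medium: Bis-Tris buffer pH 6.0, 2.5 mM DTT, 0.005% Tween 20 / Schedule: 20 min at room temperature, dark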
GRK2 inh: human GRK2 inhibition via aptamer displacement | P25098 | bead flow cytometry, FAM-aptamer displacement from GRK2 | inhibition of aptamer binding, % at 10 µM | 330,000 compounds, 0.59% hits | AID 488847;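 active = inhibition of aptamer binding above 40%, roughly 3 SD of noise, on plates passing a quality check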;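 note: median bead fluorescence of bound FAM aptamer so fluorescent compounds give negative values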
DNMT1 block: inhibitors of human DNMT1; P26358; DNMT1 molecular beacon, Hinp1I cleavage, fluorescence; inhibition (reported as % activation of signal), % at 10 µM; 360,000 compounds, 0.83% hits; in the data active = inhibition above about 50%
SUMO1 PPI mod: alters human SUMO1 binding to SIM partners; P63165; SUMO1 binding to a labelled peptide, TR-FRET, 1 h; inhibition, % at 20 µM; 360,000 compounds, 0.33% hits; in the data active = inhibition above about 37%
Target sequence (P63165 whole entry, looked up): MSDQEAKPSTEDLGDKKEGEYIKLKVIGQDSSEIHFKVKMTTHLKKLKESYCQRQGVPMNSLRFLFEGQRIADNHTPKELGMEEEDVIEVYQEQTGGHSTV
Scp-1 inhibitor: inhibitors of human Scp-1 phosphatase | Recombinant Scp1, phosphopeptide, malachite green phosphate absorbance | AID 493091 | 340,000 compounds, 0.88% hits | inhibition, % at 20 µM | Q9GZU7;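 active = inhibition above about 50% at 20 µM, limit read from the data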;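 note: plate controls were DMSO wells with enzyme for no effect and wells lacking enzyme for full effect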
Target sequence (Q9GZU7 76-261 limits assumed): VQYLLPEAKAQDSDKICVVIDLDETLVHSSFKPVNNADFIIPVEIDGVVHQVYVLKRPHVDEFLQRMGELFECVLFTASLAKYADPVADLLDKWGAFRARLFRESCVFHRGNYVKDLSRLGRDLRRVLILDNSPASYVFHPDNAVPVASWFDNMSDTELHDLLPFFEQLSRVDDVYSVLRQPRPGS
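Material: truncated SCP-1 phosphatase (76-261aa) / Buffer or medium: 50 mM Tris acetate pH 5.5, 0.005% Tween-20, 10 mM MgCl2 / Compound dosing: one concentration, 20 µM, with 1.0% DMSO / Incubation: 45 min room-temperature reaction, 5 min colour, 30 min stabiliser / Detection: colorimetric free-phosphate detection, absorbance 630 nm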
LMPTP block: LMPTP (human) inhibition; 360,000 compounds, 0.22% hits; recombinant LMPTP-A, OMFP fluorogenic substrate, fluorescence intensity; P24666; AID 651560; inhibition, % at 20 µM;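 active = compounds that cut the enzyme signal by at least half of the control window in the single-dose screen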;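 note: plate controls were DMSO wells with enzyme plus substrate for no effect and substrate without enzyme for full effect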
Target sequence (P24666 whole entry, looked up): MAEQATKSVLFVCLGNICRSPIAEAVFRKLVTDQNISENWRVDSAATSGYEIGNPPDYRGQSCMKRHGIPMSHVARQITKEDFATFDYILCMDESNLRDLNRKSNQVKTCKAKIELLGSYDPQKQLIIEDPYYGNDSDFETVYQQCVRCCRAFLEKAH
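Assay system: LMPTP-A phosphatase enzyme | Input: 0.625 nM enzyme | Also added: Fluorogenic phosphatase substrate OMFP at 400 µM final | Compound dosing: One test concentration per compound, 20 µM, with 3% DMSO overall | Schedule: 50 min enzyme reaction at room temperature, protected from light | Signal: Fluorescence intensity | Benchmarks: no-enzyme and uninhibited controls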
GRK2 inh confirm: human GRK2 inhibition confirmation, cherry pick 1; bead-bound GRK2, FAM-aptamer displacement, flow cytometry; shares compounds with GRK2 inh; aptamer displacement, % at 10 µM; 2,000 compounds, 4% hits;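 active = aptamer displacement above 40%, near three times the noise of non-fluorescent compounds, on plates passing quality checks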;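 note: negative values mostly reflect intrinsic compound fluorescence rather than true enhancement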
FAM quench CP1: quenches fluorescent RNA aptamer, GRK2 hit artifact; shares compounds with GRK2 inh; fluorescence response (% of DMSO), % at 10 µM; Carboxyfluorescein RNA aptamer on beads, flow cytometry quenching; stronger effect = lower value; 2,000 tested, under 10 active;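 active = compounds that quench the bead-bound fluorescent RNA probe, cutting fluorescence to under half of the solvent control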;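 note: counterscreen run without GRK2 so only probe quenching by compound is measured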
GRK2 CP2: confirmation of human GRK2 inhibitors binding RNA aptamer site; shares compounds with GRK2 inh; 360 tested, under 10 active; bead-bound GRK2, FAM-aptamer displacement, flow cytometry; inhibition of aptamer binding, % at 10 µM;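 active = inhibition of aptamer binding above 40%, about triple the noise seen with nonglowing compounds, on plates passing quality control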;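 note: negative values mostly come from compounds that fluoresce themselves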
FAM quench CP2: counter-screen for GRK2 binding hits: quenchers of fluorescent RNA aptamer; fluorescence response vs DMSO, % at 10 µM; carboxyfluorescein RNA aptamer beads, flow cytometry quenching; stronger effect = lower value; 360 tested, under 10 active; shares compounds with GRK2 inh;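 active = response vs DMSO under 50%, meaning signal dropped by over half, treated as fluorescence quencher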;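 note: labelled aptamer on streptavidin beads without GRK2 as a quench counter-screen; 100% = bead fluorescence of DMSO wells and lower means quenching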
Active calls of the source: *; nt = no result shown. Rows were chosen to be rich in hits. Some 2.1% of all compounds tested hit in one or more screens of this group.

SMILES | STEP inh | GRK2 inh | DNMT1 block | SUMO1 PPI mod | Scp-1 inhibitor | LMPTP block | GRK2 inh confirm | FAM quench CP1 | others
Cc1ccc(F)cc1NC(=O)CSc1nnc(CNC(=O)c2ccco2)n1C | 2 | 70* | 2 | -2 | -2 | -2 | 0 | 98
Cc1ccc[n+](CC(=O)c2ccc(Br)cc2)c1 | 1 | 75* | 0 | 0 | -8 | -2 | -1 | 94
O=C(OCc1ccc(Cl)c(Cl)c1)c1ccc[nH]1 | -3 | 3 | -2 | -2 | -2 | 2 | nt | nt
O=C(NCc1ccc(Cl)cc1)C1CCCN(C(=O)c2ccc(Cl)cc2)C1 (stereo not given) | 0 | 2 | -1 | -4 | -5 | 0 | nt | nt
CCS(=O)(=O)c1nc(S(=O)(=O)c2ccc(C)cc2)c(NCCCn2ccnc2)s1 | -1 | 0 | 4 | 3 | -3 | -2 | nt | nt
O=C(O)c1ccc(/C=C2\SC(=S)N(NC(=O)c3ccccc3[N+](=O)[O-])C2=O)cc1 | 5 | 47* | 0 | 4 | 5 | 1 | 1 | 101
OC(c1ccccc1)(c1nc(-c2cc3ccccc3o2)cs1)C(F)(F)F (stereo not given) | 0 | nt | -14 | 3 | nt | 3 | nt | nt
O=C(CN1CCOCC1)N/N=C/c1ccc(-c2cccc(Cl)c2Cl)o1 | 2 | 0 | -2 | -19 | -14 | 2 | nt | nt
CCC(=O)Nc1nnc(SCC(=O)Nc2ccc3c(c2)OCCO3)s1 | 2 | 68* | -2 | 0 | -2 | 0 | nt | nt | GRK2 CP2=-9;FAM quench CP2=100
O=C(CCCOc1ccccc1)N1CCN(S(=O)(=O)c2ccc(Cl)cc2)CC1 | 2 | 2 | -3 | 2 | -2 | 0 | nt | nt
N#Cc1c(NC(=O)CSc2nc3ccccc3s2)sc2c1CCCC2 | 1 | 1 | -4 | -1 | -7 | 1 | nt | nt
c1cc(N2CCCCC2)nc(N2CCCCC2)n1 | -4 | nt | 0 | 3 | -12 | -1 | nt | nt
CC(=O)c1ccc(OCCCC(=O)Nc2cccc(S(=O)(=O)N3CCCCC3)c2)cc1 | -1 | 0 | -3 | -1 | -13 | 1 | -1 | 98
CN(C)c1ccc(/C=C/c2nc3ccccc3c(=O)n2-c2ccc(C(=O)O)cc2)cc1 | -40 | 7 | 15 | -56 | 64* | 0 | -4 | 102
Cn1nc(C2CC2)cc1NC(=O)C1(C)CCN1C(=O)CC(c1ccccc1)c1ccccc1 (stereo not given) | 2 | nt | -4 | 2 | nt | 0 | nt | nt
O=C1C2CC=CCC2C(=O)N1Cc1ccccc1Cl (stereo not given) | 2 | 42* | 6 | 0 | -5 | 0 | nt | nt | GRK2 CP2=19;FAM quench CP2=112
COc1ccc(CC2S/C(=N/N=C/c3ccc(O)cc3)NC2=O)cc1 (stereo not given) | -1 | 100* | -4 | 0 | -3 | -2 | 1 | 96
COCCCNc1cc(C)nc2ccccc12 | -1 | 0 | 3 | 0 | 0 | 26 | nt | nt
COC(=O)C[C@@H]1C[C@@H]2c3cc(NC(=O)NC4CCCCC4)ccc3O[C@@H]2[C@H](CO)O1 | -1 | nt | 6 | -2 | nt | -2 | nt | nt
Cc1cc2c(c(=O)n1C1CC1)C(c1cccc(Cl)c1)C(C#N)=C(N)O2 (stereo not given) | 0 | 93* | -1 | 4 | -3 | 0 | 3 | 100
Cc1cc(C)n(CC(=O)c2ccc(Br)cc2)c(=O)c1C#N | -4 | 71* | 2 | -1 | -7 | -2 | -7 | 102
CC(C)(C)/C=N/NC(=O)CNC(=O)c1ccc2c(c1)OCCO2 | 0 | 3 | -1 | 0 | -6 | -1 | nt | nt
NS(=O)(=O)c1ccc(CCNC(=O)c2ccccc2-c2ccccc2)cc1 | 0 | 82* | 1 | 1 | -2 | 0 | -5 | 100
CC(Oc1ccc(Cl)cc1)c1ccnn1S(=O)(=O)c1ccccc1 (stereo not given) | 1 | 0 | -3 | -1 | -10 | 3 | nt | nt
COc1cccc(OC)c1C(=O)n1nc(C)cc1C | 0 | 15 | -1 | 0 | 6 | -2 | -2 | 102
SMILES | STEP inh | GRK2 inh | DNMT1 block | SUMO1 PPI mod | Scp-1 inhibitor | LMPTP block | GRK2 inh confirm | FAM quench CP1 | others
COc1ccc(OCC(=O)C2CC2)c(C#N)c1 | -4 | 0 | 0 | 6 | -8 | -2 | nt | nt
O=C(O)c1ccc(OC(F)(F)C(F)C(F)(F)F)cc1 (stereo not given) | -1 | 76* | 4 | 1 | 8 | 0 | 3 | 98
COc1ccc(CNC(=O)C2CCCN(S(=O)(=O)c3c(C)noc3/C=C/N(C)C)C2)cc1 (stereo not given) | -3 | 5 | -2 | -2 | 0 | 0 | 3 | 99
O=C(Cn1cc(COc2ccc(Br)cc2)nn1)c1ccc(O)cc1 | 2 | nt | -3 | -3 | 1 | 1 | nt | nt
O=C(Nc1ccc(Br)cc1)c1ccc2ncsc2c1 | -2 | 1 | -5 | -12 | 2 | 1 | nt | nt
CC[C@]12c3[nH]c4ccc(Cl)cc4c3CCN1C(=O)[C@@H](CC(=O)NCC13CC4CC(CC(C4)C1)C3)C[C@@H]2C(=O)N1CCN(C(=O)c2ccco2)CC1 | -3 | 4 | -26 | 4 | 9 | 2 | nt | nt
COc1ccc(NC(=O)N(Cc2ccc3c(c2)OCO3)C2CC(=O)N(c3ccc(OC)cc3)C2=O)cc1 (stereo not given) | -2 | 99* | -3 | -1 | -9 | -3 | 1 | 101
COc1ccc2cc3cc(C(=O)N4CCN(c5ccccn5)CC4)oc3nc2c1 | 2 | 57* | 3 | -32 | -7 | 3 | 1 | 98
Cc1nnc(C)c2c(C)n(Cc3ccc4c(c3)OCO4)c(C)c12 | 1 | 64* | 10 | -6 | 3 | 6 | -13 | 93
CCOC(=O)[C@]12CCC=C1N(Cc1cccc3ccccc13)C(=O)[C@H](CC(=O)NCc1ccc(OC)c(OC)c1)C2 | nt | nt | nt | 2 | nt | 1 | nt | nt
CC(=O)N/C(=C\c1ccccc1)C(=O)NCc1ccc2c(c1)OCO2 | -3 | 64* | -1 | 2 | -8 | -2 | 1 | 97
O=C(COCC(=O)Nc1cccc(C(F)(F)F)c1)Nc1cccc(C(F)(F)F)c1 | -1 | 1 | -13 | -3 | -12 | 3 | nt | nt

Bioassay records: PubChem, several laboratories
